Assay results taken from ChEMBL document CHEMBL1629690, “Development of hexadecyloxypropyl tenofovir (CMX157) for treatment of infection caused by wild-type and nucleoside/nucleotide-resistant HIV” (Antimicrob Agents Chemother, 2010).

system: Human immunodeficiency virus 1; assay: Antiviral activity against HIV1 isolate 162 harboring reverse transcriptase A62V/V75I/F77L/Y115F/F116Y/Q151M/M184V mutant gene by phenosense assay; format: functional, organism-based; details: Human immunodeficiency virus 1, isolate 162
Outline: (§1)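 Recombinant-virus PhenoSense HIV assay run on a panel of 30 NRTI-resistant HIV-1 mutants and two wild-type viruses. Each virus is tested across increasing drug concentrations to give an inhibition curve and EC50. Fold change is the test recombinant EC50 divided by the EC50 of the drug-sensitive wild-type reference virus.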

Q: Which EC50 does the source give for Cc1cn([C@H]2C=C[C@@H](CO)O2)c(=O)[nH]c1=O [STAVUDINE] here?
A: Its EC50 is 4200 nM.

system: Human immunodeficiency virus 1; assay: Antiviral activity against HIV1 isolate 071 harboring reverse transcriptase 65R/S68N/184V mutant gene by phenosense assay; format: functional, organism-based; details: Human immunodeficiency virus 1, isolate 071; outline: as §1

Q: With Cc1cn([C@H]2C=C[C@@H](CO)O2)c(=O)[nH]c1=O [STAVUDINE] as the compound, how does the EC50 read?
A: Its EC50 is 590 nM.

system: Human immunodeficiency virus 1; assay: Antiviral activity against HIV1 isolate 157 harboring reverse transcriptase L74V/M184V mutant gene by phenosense assay; format: functional, organism-based; details: Human immunodeficiency virus 1, isolate 157; outline: as §1

Q: With Cc1cn([C@H]2C=C[C@@H](CO)O2)c(=O)[nH]c1=O [STAVUDINE] as the compound, how does the EC50 read?
A: The EC50 was 420 nM.

system: Human immunodeficiency virus 1; assay: Antiviral activity against HIV1 isolate 060 harboring reverse transcriptase M41L/D67N/K70R/L210W/T215Y/K219E mutant gene by phenosense assay; format: functional, organism-based; details: Human immunodeficiency virus 1, isolate 060; outline: as §1

Q: How did the EC50 turn out when Cc1cn([C@H]2C=C[C@@H](CO)O2)c(=O)[nH]c1=O [STAVUDINE] was run?
A: The EC50 was 2800 nM.

system: Human immunodeficiency virus 1; assay: Antiviral activity against HIV1 isolate 200 harboring reverse transcriptase M41L/L210W/T215Y mutant gene by phenosense assay relative to wild type; format: functional; details: not given; outline: as §1

Q: For Cc1cn([C@H]2C=C[C@@H](CO)O2)c(=O)[nH]c1=O [STAVUDINE], which “fold change (FC)” value is on record?
A: The value was 2.1.

system: Human immunodeficiency virus 1; assay: Antiviral activity against HIV1 isolate 217 harboring reverse transcriptase D67N/K70E/M184V mutant gene by phenosense assay relative to wild type; format: functional; details: not given
Outline: (§2)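 PhenoSense HIV recombinant virus assay: patient-derived HIV-1 with major NRTI resistance mutations tested against increasing drug concentrations to give inhibition curves. EC50 is the concentration giving 50% inhibition. Fold change is the test recombinant EC50 divided by the EC50 of a drug-sensitive wild-type reference virus. Panel of 30 NRTI-resistant isolates plus two wild-type viruses.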

Q: Which “fold change (FC)” value does the source give for Cc1cn([C@H]2C=C[C@@H](CO)O2)c(=O)[nH]c1=O [STAVUDINE] here?
A: Its value is 0.7.

system: Human immunodeficiency virus 1; assay: Antiviral activity against HIV1 isolate 160 harboring reverse transcriptase S68G/V75(I/T)/F77L/Y115F/F116Y /Q151M mutant gene by phenosense assay; format: functional, organism-based; details: Human immunodeficiency virus 1, isolate 160; outline: as §1

Q: Which EC50 does the source give for Cc1cn([C@H]2C=C[C@@H](CO)O2)c(=O)[nH]c1=O [STAVUDINE] here?
A: Its EC50 is 5500 nM.

system: Human immunodeficiency virus 1; assay: Antiviral activity against HIV1 isolate 071 harboring reverse transcriptase 65R/S68N/184V mutant gene by phenosense assay relative to wild type; format: functional; details: not given; outline: as §1

Q: How did the “fold change (FC)” value turn out when Cc1cn([C@H]2C=C[C@@H](CO)O2)c(=O)[nH]c1=O [STAVUDINE] was run?
A: Its value is 0.99.

system: Human immunodeficiency virus 1; assay: Antiviral activity against HIV1 isolate 157 harboring reverse transcriptase L74V/M184V mutant gene by phenosense assay relative to wild type; format: functional; details: not given; outline: as §1

Q: With Cc1cn([C@H]2C=C[C@@H](CO)O2)c(=O)[nH]c1=O [STAVUDINE] as the compound, how does the “fold change (FC)” value read?
A: Its value is 0.71.

system: Human immunodeficiency virus 1; assay: Antiviral activity against HIV1 isolate 153 harboring reverse transcriptase L74V mutant gene by phenosense assay; format: functional, organism-based; details: Human immunodeficiency virus 1, isolate 153; outline: as §1

Q: For Cc1cn([C@H]2C=C[C@@H](CO)O2)c(=O)[nH]c1=O [STAVUDINE], which EC50 is on record?
A: Its EC50 is 600 nM.

system: Human immunodeficiency virus 1; assay: Antiviral activity against HIV1 isolate 070 harboring reverse transcriptase 65R/S68G mutant gene by phenosense assay relative to wild type; format: functional; details: not given; outline: as §1

Q: How did the “fold change (FC)” value turn out when Cc1cn([C@H]2C=C[C@@H](CO)O2)c(=O)[nH]c1=O [STAVUDINE] was run?
A: Its value is 1.3.

system: Human immunodeficiency virus 1; assay: Antiviral activity against HIV1 isolate 060 harboring reverse transcriptase M41L/D67N/K70R/L210W/T215Y/K219E mutant gene by phenosense assay relative to wild type; format: functional; details: not given; outline: as §1

Q: Cc1cn([C@H]2C=C[C@@H](CO)O2)c(=O)[nH]c1=O [STAVUDINE] was tested. Which “fold change (FC)” value did it give?
A: Its value is 3.1.

system: Human immunodeficiency virus 1; assay: Antiviral activity against HIV1 isolate 061 harboring reverse transcriptase M41L/D67N/K70R/M184V/L210W/T215Y/K219E mutant gene by phenosense assay; format: functional, organism-based; details: Human immunodeficiency virus 1, isolate 061; outline: as §1

Q: Cc1cn([C@H]2C=C[C@@H](CO)O2)c(=O)[nH]c1=O [STAVUDINE] was tested. Which EC50 did it give?
A: The EC50 was 2400 nM.

system: Human immunodeficiency virus 1; assay: Antiviral activity against HIV1 isolate 211 harboring reverse transcriptase D67N/K70R/T215F/K219E/M184V mutant gene by phenosense assay relative to wild type; format: functional; details: not given; outline: as §2

Q: Which “fold change (FC)” value does the source give for Cc1cn([C@H]2C=C[C@@H](CO)O2)c(=O)[nH]c1=O [STAVUDINE] here?
A: The value was 1.3.

system: Human immunodeficiency virus 1; assay: Antiviral activity against HIV1 isolate 212 harboring reverse transcriptase L210W/T215Y mutant gene by phenosense assay; format: functional, organism-based; details: Human immunodeficiency virus 1, isolate 212; outline: as §2

Q: How did the EC50 turn out when Cc1cn([C@H]2C=C[C@@H](CO)O2)c(=O)[nH]c1=O [STAVUDINE] was run?
A: The EC50 was 940 nM.

system: Human immunodeficiency virus 1; assay: Antiviral activity against HIV1 isolate 070 harboring reverse transcriptase 65R/S68G mutant gene by phenosense assay; format: functional, organism-based; details: Human immunodeficiency virus 1, isolate 070; outline: as §1

Q: Cc1cn([C@H]2C=C[C@@H](CO)O2)c(=O)[nH]c1=O [STAVUDINE] was tested. Which EC50 did it give?
A: Its EC50 is 770 nM.

system: Human immunodeficiency virus 1; assay: Antiviral activity against HIV1 isolate 188 harboring reverse transcriptase T215Y/M184V mutant gene by phenosense assay; format: functional, organism-based; details: Human immunodeficiency virus 1, isolate 188; outline: as §1

Q: For Cc1cn([C@H]2C=C[C@@H](CO)O2)c(=O)[nH]c1=O [STAVUDINE], which EC50 is on record?
A: The EC50 was 650 nM.

system: Human immunodeficiency virus 1; assay: Antiviral activity against HIV1 isolate 067 harboring reverse transcriptase A62V/D67G/T69SVG/V75I/T215I mutant gene by phenosense assay; format: functional, organism-based; details: Human immunodeficiency virus 1, isolate 067; outline: as §1

Q: Cc1cn([C@H]2C=C[C@@H](CO)O2)c(=O)[nH]c1=O [STAVUDINE] was tested. Which EC50 did it give?
A: Its EC50 is 6400 nM.

system: Human immunodeficiency virus 1; assay: Antiviral activity against HIV1 isolate 192 harboring reverse transcriptase M41L/T215Y mutant gene by phenosense assay; format: functional, organism-based; details: Human immunodeficiency virus 1, isolate 192; outline: as §1

Q: How did the EC50 turn out when Cc1cn([C@H]2C=C[C@@H](CO)O2)c(=O)[nH]c1=O [STAVUDINE] was run?
A: The EC50 was 840 nM.

system: Human immunodeficiency virus 1; assay: Antiviral activity against HIV1 isolate 215 harboring reverse transcriptase D67N/K70E mutant gene by phenosense assay; format: functional, organism-based; details: Human immunodeficiency virus 1, isolate 215; outline: as §2

Q: Which EC50 does the source give for Cc1cn([C@H]2C=C[C@@H](CO)O2)c(=O)[nH]c1=O [STAVUDINE] here?
A: The EC50 was 560 nM.

system: Human immunodeficiency virus 1; assay: Antiviral activity against HIV1 isolate 061 harboring reverse transcriptase M41L/D67N/K70R/M184V/L210W/T215Y/K219E mutant gene by phenosense assay relative to wild type; format: functional; details: not given; outline: as §1

Q: For Cc1cn([C@H]2C=C[C@@H](CO)O2)c(=O)[nH]c1=O [STAVUDINE], which “fold change (FC)” value is on record?
A: The value was 2.6.

system: Human immunodeficiency virus 1; assay: Antiviral activity against HIV1 isolate 192 harboring reverse transcriptase M41L/T215Y mutant gene by phenosense assay relative to wild type; format: functional; details: not given; outline: as §1

Q: How did the “fold change (FC)” value turn out when Cc1cn([C@H]2C=C[C@@H](CO)O2)c(=O)[nH]c1=O [STAVUDINE] was run?
A: The value was 1.4.

system: Human immunodeficiency virus 1; assay: Antiviral activity against HIV1 isolate 180 harboring reverse transcriptase K65R mutant gene obtained as site-directed mutant of NL4-3 by phenosense assay relative to wild type; format: functional; details: not given; outline: as §1

Q: Which “fold change (FC)” value does the source give for Cc1cn([C@H]2C=C[C@@H](CO)O2)c(=O)[nH]c1=O [STAVUDINE] here?
A: The value was 1.4.

system: Human immunodeficiency virus 1; assay: Antiviral activity against HIV1 isolate 056 expressing wild type reverse transcriptase gene by phenosense assay; format: functional, organism-based; details: Human immunodeficiency virus 1, isolate 056
Outline: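 In the PhenoSense recombinant virus assay, virus was tested against increasing drug concentrations. EC50 came from the inhibition curve and was compared with a drug-sensitive reference virus.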

Q: For Cc1cn([C@H]2C=C[C@@H](CO)O2)c(=O)[nH]c1=O [STAVUDINE], which EC50 is on record?
A: Its EC50 is 510 nM.

system: Human immunodeficiency virus 1; assay: Antiviral activity against HIV1 isolate 058 harboring reverse transcriptase M41L/D67N/K70R/L210W/T215F/K219Q mutant gene by phenosense assay; format: functional, organism-based; details: Human immunodeficiency virus 1, isolate 058; outline: as §1

Q: Which EC50 does the source give for Cc1cn([C@H]2C=C[C@@H](CO)O2)c(=O)[nH]c1=O [STAVUDINE] here?
A: The EC50 was 2200 nM.

system: Human immunodeficiency virus 1; assay: Antiviral activity against HIV1 isolate 067 harboring reverse transcriptase A62V/D67G/T69SVG/V75I/T215I mutant gene by phenosense assay relative to wild type; format: functional; details: not given; outline: as §1

Q: How did the “fold change (FC)” value turn out when Cc1cn([C@H]2C=C[C@@H](CO)O2)c(=O)[nH]c1=O [STAVUDINE] was run?
A: The value was 11.

system: Human immunodeficiency virus 1; assay: Antiviral activity against HIV1 isolate 174 harboring reverse transcriptase M184V mutant gene obtained as site-directed mutant of NL4-3 by phenosense assay; format: functional, organism-based; details: Human immunodeficiency virus 1, isolate 174; outline: as §1

Q: Cc1cn([C@H]2C=C[C@@H](CO)O2)c(=O)[nH]c1=O [STAVUDINE] was tested. Which EC50 did it give?
A: Its EC50 is 400 nM.
